From ChEMBL document CHEMBL1152843, “Synthesis of new series of 5,6-dihydro-4H-1,2-oxazines via hetero Diels-Alder reaction and evaluation of antimicrobial activity” (2009)
Converted amounts (≈) assume the structure as drawn.

Tests used:
Assay type in all cases: functional
Fusarium verticillioides [1] = assay: Antifungal activity against Fusarium moniliforme at 20 ug after 48 hrs by cup diffusion method; settings: read-out: IZ
Method in brief: (§1)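 Cup diffusion on 9 cm plates seeded with 1 × 10⁶ cfu of fungi, with spores adjusted to at least 1 × 10⁶ cfu/ml in potato dextrose broth. Compound in DMF was placed in 5 mm agar cups and left 1 h to diffuse. Plates were incubated at 28 °C for 48 h and the inhibition zone read in mm. DMF was the negative control.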

Fusarium oxysporum [2] = assay: Antifungal activity against Fusarium oxysporum at 20 ug after 48 hrs by cup diffusion method; settings: read-out: IZ; method in brief: as §1
Aspergillus flavus [3] = assay: Antifungal activity against Aspergillus flavus after 48 hrs by cup diffusion method
Aspergillus niger [4] = assay: Antifungal activity against Aspergillus niger after 48 hrs by cup diffusion method
Fusarium verticillioides [5] = assay: Antifungal activity against Fusarium moniliforme after 48 hrs by cup diffusion method
Fusarium oxysporum [6] = assay: Antifungal activity against Fusarium oxysporum after 48 hrs by cup diffusion method
Klebsiella pneumoniae [7] = assay: Antibacterial activity against Klebsiella pneumoniae […] at 20 ug after 24 hrs by cup diffusion method; settings: read-out: IZ
Method in brief: (§2)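 Agar cup diffusion. Plates of sterile medium in 9 cm dishes were seeded with 1 × 10⁵ cfu of bacteria, with the suspension adjusted to at least 1 × 10⁵ cfu/ml in nutrient broth. Compound in DMF was placed in 5 mm cups and pre-diffused for 1 h. Plates were incubated at 37 °C for 24 h and the inhibition zone measured in mm. DMF served as negative control.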

Escherichia coli [8] = assay: Antibacterial activity against Escherichia coli MTCC 443 at 20 ug after 24 hrs by cup diffusion method; settings: MTCC 443, 24 h, read-out: IZ; method in brief: as §2
Pseudomonas aeruginosa [9] = assay: Antibacterial activity against Pseudomonas aeruginosa MTCC 1688 at 20 ug after 24 hrs by cup diffusion method; settings: MTCC 1688, 24 h, read-out: IZ; method in brief: as §2
Staphylococcus aureus [10] = assay: Antibacterial activity against Staphylococcus aureus MTCC 737 at 20 ug after 24 hrs by cup diffusion method; settings: MTCC 737, 24 h, read-out: IZ; method in brief: as §2
Escherichia coli [11] = assay: Antibacterial activity against Escherichia coli MTCC 443 after 24 hrs by cup diffusion method; settings: MTCC 443, 24 h
Klebsiella pneumoniae [12] = assay: Antibacterial activity against Klebsiella pneumoniae […] after 24 hrs by cup diffusion method
Pseudomonas aeruginosa [13] = assay: Antibacterial activity against Pseudomonas aeruginosa MTCC 1688 after 24 hrs by cup diffusion method; settings: MTCC 1688, 24 h
Staphylococcus aureus [14] = assay: Antibacterial activity against Staphylococcus aureus MTCC 737 after 24 hrs by cup diffusion method; settings: MTCC 737, 24 h
Aspergillus flavus [15] = assay: Antifungal activity against Aspergillus flavus at 20 ug after 48 hrs by cup diffusion method; settings: read-out: IZ; method in brief: as §1
Aspergillus niger [16] = assay: Antifungal activity against Aspergillus niger at 20 ug after 48 hrs by cup diffusion method; settings: read-out: IZ; method in brief: as §1

| Structure (SMILES) | MIC (Aspergillus flavus [3]) | MIC (Aspergillus niger [4]) | MIC (Fusarium verticillioides [5]) | MIC (Fusarium oxysporum [6]) | MIC (Escherichia coli [11]) | MIC (Klebsiella pneumoniae [12]) | MIC (Pseudomonas aeruginosa [13]) | MIC (Staphylococcus aureus [14]) | zone of inhibition at 20 µg/disc (Fusarium verticillioides [1]) | zone of inhibition at 20 µg/disc (Fusarium oxysporum [2]) | zone of inhibition at 20 µg/disc (Klebsiella pneumoniae [7]) | zone of inhibition at 20 µg/disc (Escherichia coli [8]) | zone of inhibition at 20 µg/disc (Pseudomonas aeruginosa [9]) | zone of inhibition at 20 µg/disc (Staphylococcus aureus [10]) | zone of inhibition at 20 µg/disc (Aspergillus flavus [15]) | zone of inhibition at 20 µg/disc (Aspergillus niger [16]) |
| --- | --- | --- | --- | --- | --- | --- | --- | --- | --- | --- | --- | --- | --- | --- | --- | --- |
| Cc1ccc(C2=NOC(C#N)CC2)cc1C (stereo unspecified) | 20 µg/mL (≈ 93.3 µM) | 20 µg/mL (≈ 93.3 µM) | 15 µg/mL (≈ 70 µM) | 15 µg/mL (≈ 70 µM) | 25 µg/mL (≈ 117 µM) | 15 µg/mL (≈ 70 µM) | 15 µg/mL (≈ 70 µM) | 10 µg/mL (≈ 46.7 µM) | 15.7 mm | 21.5 mm | 19.8 mm | 15.5 mm | 15.2 mm | 21.5 mm | 12.2 mm | 11.7 mm |
| Cc1ccc(C2=NOC(CCl)CC2)cc1 (stereo unspecified) | 15 µg/mL (≈ 67.1 µM) | 15 µg/mL (≈ 67.1 µM) | 10 µg/mL (≈ 44.7 µM) | 15 µg/mL (≈ 67.1 µM) | 20 µg/mL (≈ 89.4 µM) | 15 µg/mL (≈ 67.1 µM) | 15 µg/mL (≈ 67.1 µM) | 10 µg/mL (≈ 44.7 µM) | 17.7 mm | 20.8 mm | 16.5 mm | 15.7 mm | 11.5 mm | 16.7 mm | 14.5 mm | 13.8 mm |
| Cc1ccc(C2=NOC(CO)CC2)cc1 (stereo unspecified) | 30 µg/mL (≈ 146 µM) | 35 µg/mL (≈ 171 µM) | 30 µg/mL (≈ 146 µM) | 25 µg/mL (≈ 122 µM) | 35 µg/mL (≈ 171 µM) | 30 µg/mL (≈ 146 µM) | 25 µg/mL (≈ 122 µM) | 25 µg/mL (≈ 122 µM) | 15.8 mm | 19.8 mm | 19.8 mm | 8.83 mm | 10.8 mm | 7.5 mm | 12.5 mm | 11.5 mm |
| COc1ccc(C2=NOC(CCl)CC2)cc1 (stereo unspecified) | 15 µg/mL (≈ 62.6 µM) | 20 µg/mL (≈ 83.4 µM) | 15 µg/mL (≈ 62.6 µM) | 10 µg/mL (≈ 41.7 µM) | 20 µg/mL (≈ 83.4 µM) | 10 µg/mL (≈ 41.7 µM) | 15 µg/mL (≈ 62.6 µM) | 10 µg/mL (≈ 41.7 µM) | 25.2 mm | 29.7 mm | 17.7 mm | 9.5 mm | 29.5 mm | 14.7 mm | 21.7 mm | 19.5 mm |
| N#CC1CCC(c2ccc3c(c2)CCC3)=NO1 (stereo unspecified) | 40 µg/mL (≈ 177 µM) | 35 µg/mL (≈ 155 µM) | 40 µg/mL (≈ 177 µM) | 35 µg/mL (≈ 155 µM) | 25 µg/mL (≈ 110 µM) | 20 µg/mL (≈ 88.4 µM) | 15 µg/mL (≈ 66.3 µM) | 15 µg/mL (≈ 66.3 µM) | 13.5 mm | 17.7 mm | 23.8 mm | 15.5 mm | 31.5 mm | 17.7 mm | 9.5 mm | 10.7 mm |
| CCOC(=O)C1CCC(c2ccc(OC)cc2)=NO1 (stereo unspecified) | 10 µg/mL (≈ 38 µM) | 15 µg/mL (≈ 57 µM) | 20 µg/mL (≈ 76 µM) | 10 µg/mL (≈ 38 µM) | 35 µg/mL (≈ 133 µM) | 25 µg/mL (≈ 95 µM) | 20 µg/mL (≈ 76 µM) | 20 µg/mL (≈ 76 µM) | 28 mm | 30.7 mm | 14.8 mm | 24.7 mm | 23.7 mm | 16.7 mm | 25.5 mm | 24.2 mm |
| Cc1ccc(C2=NOC(Cc3ccc4c(c3)OCO4)CC2)cc1 (stereo unspecified) | 15 µg/mL (≈ 48.5 µM) | 20 µg/mL (≈ 64.6 µM) | 20 µg/mL (≈ 64.6 µM) | 10 µg/mL (≈ 32.3 µM) | 25 µg/mL (≈ 80.8 µM) | 20 µg/mL (≈ 64.6 µM) | 20 µg/mL (≈ 64.6 µM) | 15 µg/mL (≈ 48.5 µM) | 19.5 mm | 24.5 mm | 19.7 mm | 10.7 mm | 11.2 mm | 12.8 mm | 17.8 mm | 15.7 mm |

The next lines start with results.

| MIC (Aspergillus flavus [3]) | MIC (Aspergillus niger [4]) | MIC (Fusarium verticillioides [5]) | MIC (Fusarium oxysporum [6]) | MIC (Escherichia coli [11]) | MIC (Klebsiella pneumoniae [12]) | MIC (Pseudomonas aeruginosa [13]) | MIC (Staphylococcus aureus [14]) | Structure (SMILES) | zone of inhibition at 20 µg/disc (Fusarium verticillioides [1]) | zone of inhibition at 20 µg/disc (Fusarium oxysporum [2]) | zone of inhibition at 20 µg/disc (Klebsiella pneumoniae [7]) | zone of inhibition at 20 µg/disc (Escherichia coli [8]) | zone of inhibition at 20 µg/disc (Pseudomonas aeruginosa [9]) | zone of inhibition at 20 µg/disc (Staphylococcus aureus [10]) | zone of inhibition at 20 µg/disc (Aspergillus flavus [15]) | zone of inhibition at 20 µg/disc (Aspergillus niger [16]) |
| --- | --- | --- | --- | --- | --- | --- | --- | --- | --- | --- | --- | --- | --- | --- | --- | --- |
| 40 µg/mL (≈ 159 µM) | 40 µg/mL (≈ 159 µM) | 35 µg/mL (≈ 139 µM) | 30 µg/mL (≈ 119 µM) | 35 µg/mL (≈ 139 µM) | 25 µg/mL (≈ 99.5 µM) | 20 µg/mL (≈ 79.6 µM) | 20 µg/mL (≈ 79.6 µM) | COc1ccc(C2=NOC(CO)CC2)cc1OC (stereo unspecified) | 10.8 mm | 16.5 mm | 14.5 mm | 8.5 mm | 10.5 mm | 7.66 mm | 8.5 mm | 7.83 mm |
| 35 µg/mL (≈ 142 µM) | 35 µg/mL (≈ 142 µM) | 30 µg/mL (≈ 122 µM) | 30 µg/mL (≈ 122 µM) | 25 µg/mL (≈ 102 µM) | 15 µg/mL (≈ 60.9 µM) | 10 µg/mL (≈ 40.6 µM) | 15 µg/mL (≈ 60.9 µM) | COc1ccc(C2=NOC(C#N)CC2)cc1OC (stereo unspecified) | 12.8 mm | 15.5 mm | 7.75 mm | 10.5 mm | 24.5 mm | 15.5 mm | 10.5 mm | 11.5 mm |
| 35 µg/mL (≈ 158 µM) | 40 µg/mL (≈ 181 µM) | 35 µg/mL (≈ 158 µM) | 30 µg/mL (≈ 136 µM) | 35 µg/mL (≈ 158 µM) | 25 µg/mL (≈ 113 µM) | 20 µg/mL (≈ 90.4 µM) | 20 µg/mL (≈ 90.4 µM) | COc1ccc(C2=NOC(CO)CC2)cc1 (stereo unspecified) | 17.6 mm | 19.5 mm | 15.5 mm | 10.7 mm | 16.7 mm | 10.8 mm | 7.83 mm | 8.66 mm |
| 40 µg/mL (≈ 113 µM) | 40 µg/mL (≈ 113 µM) | 35 µg/mL (≈ 98.5 µM) | 30 µg/mL (≈ 84.4 µM) | 25 µg/mL (≈ 70.3 µM) | 15 µg/mL (≈ 42.2 µM) | 20 µg/mL (≈ 56.3 µM) | 10 µg/mL (≈ 28.1 µM) | COc1ccc(C2=NOC(Cc3ccc4c(c3)OCO4)CC2)cc1OC (stereo unspecified) | 11.2 mm | 15.8 mm | 17.5 mm | 8.12 mm | 14.1 mm | 16.5 mm | 8.12 mm | 7.75 mm |
